Experimental data collected from several papers.
Each line is one published result; the experiments were not run side by side.
Target: Phosphatidylinositol 4-kinase beta (PI4KB, Homo sapiens, UniProt Q9UBF8)

O=C(Nc1cnc(Oc2ccc(F)cc2)nc1)N1CCc2ncccc2[C@@H]1c1ccc(F)cc1
remaining binding (cell-free assay; competition with immobilised ligand; 1 µM): 89%

Cc1ccc(C(=O)Nc2ccc(CN3CCN(C)CC3)c(C(F)(F)F)c2)cc1C#Cc1cnc2cccnn12
remaining activity (enzyme activity; inhibitor; 23.5 nM): 89%

CS(=O)(=O)Nc1cccc(-c2csc(NC(=O)CSc3nc4nccnc4c(=O)n3CCc3ccccc3)n2)c1
inhibition (enzyme activity; inhibitor; 10 µM): 17%

O=C(Nc1nccs1)C(c1cc(F)ccc1O)N1Cc2ccccc2C1=O (stereo not shown)
inhibition (enzyme activity; inhibitor; 1 µM): 9%

CN(C)CC#Cc1ccc(OCCCc2sc(N3CCc4cccc(C(=O)Nc5nc6ccccc6s5)c4C3)nc2C(=O)O)c(F)c1
remaining binding (cell-free assay; competition with immobilised ligand; 1 µM): 100%

CC1CCCN1c1nccc(-c2cnn3ncccc23)n1 (stereo not shown)
remaining binding (binding; 1 µM): 100%

c1ccc(CNc2nc(N3CCOc4ccccc43)nc3c2CCCC3)cc1
inhibition (target engagement in cells; inhibitor; chemoproteomics; 20 mM): -16.5%

O=C(CSc1nc2nccnc2c(=O)n1CCc1ccccc1)Nc1ccccc1
inhibition (enzyme activity; inhibitor; 10 µM): < 20%

CCCCNc1ncc2c(-c3ccc(F)cc3)nn(C[C@H]3CC[C@H](N)CC3)c2n1
inhibition (target engagement in cells; inhibitor; chemoproteomics; 20 mM): 29.3%

Nc1ncnc2occ(-c3ccc(NC(=O)Nc4cc(C(F)(F)F)ccc4F)cc3)c12
remaining activity (enzyme activity; inhibitor; 20 µM): 5.9%
